Series [1] in a line: Stability in phosphate buffer at pH 7.4 at 37 degC at 100 uM after 72 hrs. The format is physicochemical. To be noted: for remaining at 72 h, 100 µM: phosphate buffer, pH 7.4, read-out: Stability. Summed up: (§1)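 Prodrug at 100 µM in 10 mM phosphate buffer pH 7.4, held at 37 °C. Intact prodrug was quantified by C18 HPLC at 270 nm and expressed as % remaining at 24 h or 72 h.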

Series [2] is described as follows: Stability in phosphate buffer at pH 7.4 at 37 degC at 100 uM after 24 hrs. Type of series: physicochemical. To be noted: for remaining at 24 h, 100 µM: phosphate buffer, pH 7.4, read-out: Stability. The procedure, abridged: as §1
The nature of series [3]: Aqueous solubility in citrate buffer at pH 4. The format is physicochemical. Summed up: (§2)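 Each prodrug was dissolved at 10 mg/mL (pyridyl prodrugs at 200 mg/mL) in 100 mM citrate buffer pH 4.0 or 100 mM phosphate pH 7.4. Samples were sonicated 20 min, held ~10 min at room temperature, filtered through 0.45 µm, diluted 1:100 or 1:10000 in DMSO, then quantified by C18 HPLC (acetonitrile gradient, 40 °C, 270 nm).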

Series [4] can be described thus: Aqueous solubility in phosphate buffer at pH 7.4. The format is physicochemical. The procedure, abridged: as §2
Series [5] deals with Liver. Kind of series: Ratio of AUC for araCTP level in liver to bone marrow of Swiss Webster mouse. The format is functional.
The test system of series [6] is Liver. Briefly: Ratio of AUC for araCTP level in liver to plasma of Swiss Webster mouse. Type of series: functional.
For another series, the system named is Bone marrow. Briefly: Distribution of araCTP in Swiss Webster mouse bone marrow at 100 mg/kg, ip measured as AUC (0-4h). Further details: time < 5 hr, dose 100 mg/kg, route intraperitoneal. Type of series: ADME, organism-based. To be noted: in vivo, 5 h. Summed up:
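Male Swiss Webster mice were given i.p. prodrug at a molar equivalent of 100 mg/kg araC. Bone marrow cell pellets collected up to 4 h were extracted with 12 volumes of 3% PCA, centrifuged 10 min and neutralized to pH 7-8 with KOH/KHCO₃. AraCTP was expressed as AUC 0-4 h; the lower limit of quantitation was 3 nmol·h/g.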

Series [7] concerns Liver. Kind of series: Distribution of araCTP in Swiss Webster mouse liver at 100 mg/kg, ip measured as AUC (0-4h). Further details: time < 5 hr, dose 100 mg/kg, route intraperitoneal. The format is ADME, organism-based. Particulars: in vivo, 5 h. The procedure, abridged:
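Nonfasted male Swiss Webster mice were dosed i.p. at a molar equivalent of 100 mg/kg araC. Livers were taken at set times up to 4 h, snap-frozen, homogenized in 3 volumes of 10% PCA, centrifuged and neutralized with KOH/KHCO₃. AraCTP was measured and reported as AUC 0-4 h (nmol·h/g).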

Setting [8] is: citrate buffer, read-out: Solubility.
Where [9] appears, read: phosphate buffer, read-out: Solubility.

In brackets after ≈: the same amount, converted by molar mass. Some results are limits rather than exact numbers.

For the compound `Nc1ccn([C@@H]2O[C@H](COP3(=O)OCC[C@H](c4cccnc4)O3)[C@@H](O)[C@@H]2O)c(=O)n1` (some centres not stated), in series [1], the remaining at 72 h, 100 µM was 83%. For the same compound, the remaining at 24 h, 100 µM in series [2] is 99%. Moreover, the solubility in series [3] (setting [8]) was 172000 µg/mL (≈ 391 mM); in series [4] (setting [9]), 176000 µg/mL (≈ 400 mM).
Consider `Nc1ccn([C@@H]2O[C@H](COP3(=O)OCC[C@H](c4ccncc4)O3)[C@@H](O)[C@@H]2O)c(=O)n1` (stereo in doubt; 19R), for which the “Ratio AUC” value with Liver [5] is given as more than 7; in the series on Liver [6] it was 19.4. Moreover, the remaining at 72 h, 100 µM in series [1] is more than 97%. The AUC in the series on Bone marrow is less than 12 nmol/g; with Liver [7] it was 68 nmol·h/g. The remaining at 24 h, 100 µM in series [2] is more than 99%. The solubility in series [3] (buffer) turned out to be 37900 µg/mL (≈ 86.1 mM); in series [4] (buffer), 16700 µg/mL (≈ 37.9 mM).
With `Nc1ccn([C@@H]2O[C@H](COP3(=O)OCC[C@H](c4ccncc4)O3)[C@@H](O)[C@@H]2O)c(=O)n1` (stereo in doubt; 10i), the Stability came to 90% in series [1] (buffer, pH 7.4, 72 h, 100 µM, 72 h) and 92% in series [2] (buffer, pH 7.4, 24 h, 100 µM, 24 h). The solubility in series [3] (buffer) and in series [4] (buffer) was more than 200000 µg/mL each time.
For `Nc1ccn([C@@H]2O[C@H](COP3(=O)OCC[C@@H](c4ccncc4)O3)[C@@H](O)[C@@H]2O)c(=O)n1` (some centres not stated), the entries for the “Ratio AUC” value with Liver [5] and in the series with Liver [6] were more than 12 and 19.6, respectively. Moreover, the remaining at 72 h, 100 µM in series [1] was more than 95%. The AUC in the series with Bone marrow was less than 12 nmol/g; in the series on Liver [7], 148.8 nmol·h/g. In addition, the remaining at 24 h, 100 µM in series [2] was more than 99%. The solubility in series [3] (setting [8]) amounted to 23900 µg/mL (≈ 54.3 mM); in series [4] (setting [9]), 7100 µg/mL (≈ 16.1 mM).
Turning to `Nc1ccn([C@@H]2O[C@H](COP3(=O)OCC[C@H](c4ccc(F)c(Cl)c4)O3)[C@@H](O)[C@@H]2O)c(=O)n1` (some centres not stated), the remaining at 72 h, 100 µM in series [1] stood at 52%. The remaining at 24 h, 100 µM in series [2] stood at 74%. For the same compound, the results for the solubility in series [3] (setting [8]) and in series [4] (setting [9]) were 6700 µg/mL (≈ 13.6 mM) and 3200 µg/mL (≈ 6.51 mM), respectively.
As to `Nc1ccn([C@@H]2O[C@H](CO)[C@@H](O)[C@@H]2O)c(=O)n1` [CYTARABINE], the “Ratio AUC” value in the series with Liver [5] is reported as less than 0.42; in the series with Liver [6] it was less than 0.16. Besides, the AUC with Bone marrow was 46 nmol/g; in the series with Liver [7] it was less than 19.2 nmol·h/g.
As to `COC(=O)c1ccc([C@H]2CCOP(=O)(OC[C@H]3O[C@@H](n4ccc(N)nc4=O)[C@@H](O)[C@@H]3O)O2)cc1` (some centres not stated), the remaining at 72 h, 100 µM in series [1] worked out at 61%. In addition, the remaining at 24 h, 100 µM in series [2] was 84%. For the same compound, the solubility is 7400 µg/mL (≈ 14.9 mM) in series [3] (setting [8]) and 5700 µg/mL (≈ 11.5 mM) in series [4] (setting [9]).
With `Nc1ccn([C@@H]2O[C@H](COP3(=O)OCC[C@H](c4ccc(Cl)cc4)O3)[C@@H](O)[C@@H]2O)c(=O)n1` (some centres not stated), the remaining at 72 h, 100 µM in series [1] is 4%. Further, the remaining at 24 h, 100 µM in series [2] was found to be 5%.
As to `Nc1ccn([C@@H]2O[C@H](COP3(=O)OCC[C@H](c4ccc(Br)cc4)O3)[C@@H](O)[C@@H]2O)c(=O)n1` (some centres not stated), the remaining at 72 h, 100 µM in series [1] was determined as 4%. Further, the remaining at 24 h, 100 µM in series [2] was determined as 9%.
Turning to `Nc1ccn([C@@H]2O[C@H](COP3(=O)OCC[C@H](c4cccc(Cl)c4)O3)[C@@H](O)[C@@H]2O)c(=O)n1` (some centres not stated), in series [1], the remaining at 72 h, 100 µM is 21%. For the same compound, the remaining at 24 h, 100 µM in series [2] stood at 63%. Further, the results for the solubility in series [3] (setting [8]) and in series [4] (setting [9]) were 3700 µg/mL (≈ 7.81 mM) and 1700 µg/mL (≈ 3.59 mM), respectively.
The matching figures for `COC(=O)c1cccc([C@H]2CCOP(=O)(OC[C@H]3O[C@@H](n4ccc(N)nc4=O)[C@@H](O)[C@@H]3O)O2)c1` (some centres not stated): 23%, 60%, 10300 µg/mL (≈ 20.7 mM) and 7200 µg/mL (≈ 14.5 mM).
Taken in the same sequence, the figures for `Nc1ccn([C@@H]2O[C@H](COP3(=O)OCC[C@H](c4cc(Cl)cc(Cl)c4)O3)[C@@H](O)[C@@H]2O)c(=O)n1` (some centres not stated) were 76%, 82%, 1100 µg/mL (≈ 2.16 mM) and 500 µg/mL (≈ 0.984 mM).

The values above are taken from ChEMBL document CHEMBL1138220, “Synthesis and characterization of a novel liver-targeted prodrug of cytosine-1-beta-D-arabinofuranoside monophosphate for the treatment of hepatocellular carcinoma” (J Med Chem, 2006).
